From PubChem BioAssay
UCH37 inh: blocks the human deubiquitinase UCH37. purified proteasome/UCH37, Ub-AMC cleavage fluorescence. inhibition, % (concentration not given with the values). actives 0.33% (n = 330,000). AID 588478;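 active means mean inhibition over replicate wells above about 20%, limit read from the data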;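 further: 0% = compound-free wells with enzyme and 100% = wells lacking proteasome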
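Material: human UCH37 enzyme supplied as purified proteasome complex / Amount: 0.15 nM proteasome as dispensed / Buffer or medium: pH 7.4 Tris-HCl (50 mM) with ovalbumin, ATP-MgCl2, DTT / Times: preincubation 30 min, reaction 25 min, room temperature / Technique: AMC fluorescence from Ub-AMC cleavage, excitation 355 nm, emission 460 nm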
NLRP3 yeast inh: inhibitors of NALP3 inflammasome in yeast | inhibition, % at 10 µM | Yeast reconstituted NLRP3/ASC/caspase-1, beta-gal luminescence, 24 h | actives 0.39% (n = 330,000);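 active means inhibition of 50% or more; inactive means inhibition below 50%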;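 further: plate controls were induced DMSO wells for no effect and uninduced yeast grown without galactose for full effect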
NALP1 inh: NALP1 inhibition; S. cerevisiae NALP1/ASC/caspase-1 growth, X-gal OD620, 72 h; actives 0.61% (n = 280,000); AID 2071; inhibition, % at 10 µM; in the data active means inhibition mostly above about 24%, no sharp cut-off; inactive means mostly below about 32%
Calb FLC: C. albicans growth modulation with fluconazole; actives 0.57% (n = 300,000); growth inhibition, % (concentration not given with the values); AID 1979; C. albicans CaCi-2 + fluconazole, Alamar Blue growth, 48 h;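 active means growth inhibition above about 58% in most replicates, limit read from the data, passing the limit was not always enough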;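 further: all wells also contain fluconazole at 8 µg/ml as a sub-toxic cotreatment; 0% = median of DMSO wells and 100% = median of geldanamycin control wells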
ALR H2O2 inh: blocks human ALR sulfhydryl oxidase activity | purified ALR, DTT oxidation, H2O2 HRP-luminol luminescence | inhibition, % (no concentration beside the values) | actives 3.8% (n = 290,000);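 active means mean replicate inhibition above about 79%, with every replicate also reaching it, limit read from the data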
Target sequence (P55789 whole entry, looked up): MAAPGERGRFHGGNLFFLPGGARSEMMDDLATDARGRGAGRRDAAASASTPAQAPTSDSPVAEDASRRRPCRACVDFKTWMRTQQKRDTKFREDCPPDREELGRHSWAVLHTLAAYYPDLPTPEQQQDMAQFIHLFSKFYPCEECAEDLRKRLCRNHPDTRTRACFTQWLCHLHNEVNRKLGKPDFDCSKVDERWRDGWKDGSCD
ATG4B inhibitor: ATG4B (human) cysteine protease inhibition | Q9Y4P1 | ATG4B cleavage of LC3-PLA2, NBD-HPC fluorescence, 1 h | AID 504462 | inhibition, % at 8.33 µM | actives 0.51% (n = 340,000); in the data active means inhibition above about 40%
Target sequence (Q9Y4P1 whole entry, looked up): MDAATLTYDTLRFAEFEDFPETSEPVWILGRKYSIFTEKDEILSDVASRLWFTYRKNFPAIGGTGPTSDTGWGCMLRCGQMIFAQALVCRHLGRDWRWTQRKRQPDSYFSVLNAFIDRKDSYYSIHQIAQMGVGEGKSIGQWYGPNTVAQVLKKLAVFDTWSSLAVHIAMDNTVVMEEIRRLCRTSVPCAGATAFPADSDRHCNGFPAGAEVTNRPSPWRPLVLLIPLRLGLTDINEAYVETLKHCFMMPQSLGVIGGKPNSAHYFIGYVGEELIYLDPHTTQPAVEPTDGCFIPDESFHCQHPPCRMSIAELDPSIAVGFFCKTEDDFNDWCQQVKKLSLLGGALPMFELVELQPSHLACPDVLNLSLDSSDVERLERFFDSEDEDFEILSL
ATG4B conf: ATG4B (human) inhibition, single-dose confirmed; ATG4B protease fluorescent substrate cleavage assay; shares compounds with ATG4B inhibitor; inhibition, % at 8.33 µM; AID 504757; actives 92% (n = 320); in the data active means inhibition above about 39%
PLA2 counter: counter-screen for ATG4B inhibitors: human phospholipase A2; shares compounds with ATG4B inhibitor; purified PLA2, NBD-C6-HPC fluorescence, 45 min; inhibition, % at 8.33 µM; actives 66% (n = 1,600); in the data active means inhibition above about 50%
The depositor's hits bear a star. Rows were chosen to be rich in hits. Some 4.8% of all compounds tested hit in one or more screens of this group.

How did CCOc1cc(C=Nn2cnnc2)ccc1OS(=O)(=O)c1ccccc1 do in these assays?
UCH37 inh: 3

What do the screens show for `O=C(NC1CCc2ccccc21)C1CCN(S(=O)(=O)c2ccc(Cl)cc2)CC1` (configuration not stated)?
UCH37 inh: 1; NLRP3 yeast inh: 11; NALP1 inh: 21; Calb FLC: -6; ALR H2O2 inh: -3; ATG4B inhibitor: 46*; PLA2 counter: 40

How did CC(=O)C1=C(O)C(=O)N(c2ccc(Br)cc2)C1c1ccc(Cl)cc1 (configuration not stated) do in these assays?
UCH37 inh: -1; NLRP3 yeast inh: 23; NALP1 inh: 0; Calb FLC: 4; ALR H2O2 inh: 56; ATG4B inhibitor: 4

What do the screens show for `Fc1ccc(CNc2nc(-c3ccco3)cc(C(F)(F)F)n2)cc1`?
UCH37 inh: -13; NLRP3 yeast inh: 27; NALP1 inh: 17; Calb FLC: -6; ALR H2O2 inh: 40; ATG4B inhibitor: 41*; PLA2 counter: 52*

How did CC(C)c1ccc(NC(=O)COC(=O)CC2CCCC2)cc1 do in these assays?
UCH37 inh: 3; NLRP3 yeast inh: 12; ALR H2O2 inh: 2; ATG4B inhibitor: -6

How did O=C(CNC(=O)c1ccc2c(c1)OCCO2)NN=Cc1ccc(O)cc1O do in these assays?
UCH37 inh: -7

Results for S=c1[nH]nc(COc2ccccc2)n1N=Cc1ccc(Cl)cc1Cl ?
UCH37 inh: 9

How did CNC(=S)NN=Cc1ccco1 do in these assays?
UCH37 inh: 4

What do the screens show for `O=C(NN=Cc1cc(Cl)ccc1O)c1ccc(S(=O)(=O)N2CCCCC2)cc1`?
UCH37 inh: 2

How did Oc1c(Br)cc(Br)c(/C=N/n2c(-c3ccccc3)n[nH]c2=S)c1Br do in these assays?
NLRP3 yeast inh: 20; NALP1 inh: -10; Calb FLC: 79*; ALR H2O2 inh: 85*; ATG4B inhibitor: 44*; ATG4B conf: 52*; PLA2 counter: 9

Results for NS(=O)(=O)c1cc(C(=O)NC2CCSc3ccccc32)ccc1Cl (configuration not stated) ?
NLRP3 yeast inh: 6; NALP1 inh: 4; Calb FLC: 3; ALR H2O2 inh: 3; ATG4B inhibitor: 54*; ATG4B conf: 43*; PLA2 counter: 25

How did CC(=O)N(C(C)=O)N1C(=O)/C(=C/c2ccc(Cl)cc2)SC1=S do in these assays?
UCH37 inh: 6; NLRP3 yeast inh: -10; NALP1 inh: -20; Calb FLC: 6; ALR H2O2 inh: 17; ATG4B inhibitor: 68*; PLA2 counter: 57*

Results for S=c1[nH]nc(CSCc2ccccc2Cl)n1C1CCCCC1 ?
UCH37 inh: 3; NALP1 inh: 3; Calb FLC: 6; ATG4B inhibitor: 55*; PLA2 counter: 63*

Results for Cc1[nH]c(=S)sc1Cc1ccc(F)cc1 ?
UCH37 inh: 5; NLRP3 yeast inh: 9; NALP1 inh: 6; Calb FLC: -6; ATG4B inhibitor: 40*; PLA2 counter: -12

Results for CCOC(=O)CSc1nc(C(C)C)nc2sc(C)c(C)c12 ?
UCH37 inh: 0; NLRP3 yeast inh: 14; NALP1 inh: -4; Calb FLC: -8; ALR H2O2 inh: 5; ATG4B inhibitor: 62*; PLA2 counter: 59*

Results for O=c1/c(=C\c2cc([N+](=O)[O-])cc([N+](=O)[O-])c2O)sc2nc3ccccc3n12 ?
NLRP3 yeast inh: -2; NALP1 inh: 16; ALR H2O2 inh: -21; ATG4B inhibitor: 59*; PLA2 counter: 69*

How did Cc1ccccc1-c1nc2ccccc2c(=O)n1N=Cc1ccc([N+](=O)[O-])cc1 do in these assays?
UCH37 inh: 3

How did COc1ccc(-c2ccc3c(c2)S(=O)(=O)c2cccc(C(=O)NCc4cccc(OC(F)(F)F)c4)c2C3=O)cc1OC do in these assays?
UCH37 inh: 4; NLRP3 yeast inh: 30; ALR H2O2 inh: -2; ATG4B inhibitor: 70*; PLA2 counter: 70*

What do the screens show for `CCOC(=O)C1CCCN(C(=O)c2ccc3c(=O)n(Cc4ccccc4OC)c(=S)[nH]c3c2)C1` (configuration not stated)?
UCH37 inh: 1; NLRP3 yeast inh: 20; NALP1 inh: -24; Calb FLC: 2; ALR H2O2 inh: 3; ATG4B inhibitor: 51*; ATG4B conf: 74*; PLA2 counter: 44

Results for CCNc1nc(CSc2ccccc2)nc2sc(C)c(C)c12 ?
UCH37 inh: 1; NLRP3 yeast inh: 15; NALP1 inh: 9; Calb FLC: -7; ALR H2O2 inh: 83*; ATG4B inhibitor: 45*; ATG4B conf: 61*; PLA2 counter: 47

What do the screens show for `Cc1ccccc1CSc1nnc(-c2ccco2)n1Cc1ccco1`?
UCH37 inh: 0; NLRP3 yeast inh: -13; NALP1 inh: -26; Calb FLC: 46; ALR H2O2 inh: 5; ATG4B inhibitor: 53*; PLA2 counter: 52*

What do the screens show for `O=C(C[n+]1ccccc1)NN=Cc1ccc(O)cc1`?
UCH37 inh: 4

Results for O=C(NC(=S)NCCC1=CCCCC1)c1ccc(Br)o1 ?
UCH37 inh: 1; NLRP3 yeast inh: 12; NALP1 inh: 6; Calb FLC: 3; ALR H2O2 inh: 4; ATG4B inhibitor: 40*; ATG4B conf: 62*; PLA2 counter: 36

How did Nc1nn(-c2ccccc2)c(N)c1N=Nc1ccccc1 do in these assays?
UCH37 inh: 12; NLRP3 yeast inh: 33; NALP1 inh: 47; Calb FLC: 1; ALR H2O2 inh: 20; ATG4B inhibitor: 45*; ATG4B conf: 64*; PLA2 counter: 42

Results for CCOC(=O)NN=Cc1cn(Cc2ccccc2Cl)c2ccccc12 ?
UCH37 inh: 6

What do the screens show for `Cc1cccc(N=Nc2c(C)nn(-c3ccccc3)c2N)c1C`?
UCH37 inh: 3; NLRP3 yeast inh: -3; NALP1 inh: 26; Calb FLC: 3; ALR H2O2 inh: 3; ATG4B inhibitor: 82*; PLA2 counter: 90*

What do the screens show for `Cc1ccc(NC(=S)NC2CCSc3ccccc32)cc1C` (configuration not stated)?
UCH37 inh: 1; NLRP3 yeast inh: 20; NALP1 inh: 14; Calb FLC: -3; ALR H2O2 inh: 4; ATG4B inhibitor: 41*; PLA2 counter: 53*

How did Cc1cc(C(C)(C)C)ccc1OCCCCN1CCCC1 do in these assays?
UCH37 inh: 3; NLRP3 yeast inh: 24; NALP1 inh: 44; Calb FLC: 0; ALR H2O2 inh: -4; ATG4B inhibitor: 14
